Legend:
Assay type in all cases: functional, cell-based
AGS [1] = assay: Growth inhibition of AGS cell line at 0.54 nM derived from human gastric carcinoma; conditions: Stomach
Procedure, shortened: (§1)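 Tumor cells were exposed to the compound added as a methanol solution and cultured in a 5% CO2 incubator for 7 days (4 days for some table entries). Cells were counted, and percent growth inhibition = (mean control count − mean treated count)/mean control count × 100.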

AGS [2] = assay: Growth inhibition of AGS cell line at 13.72 nM derived from human gastric carcinoma; conditions: Stomach; procedure, shortened: as §1
AGS [3] = assay: Growth inhibition of AGS cell line at 2.74 nM derived from human gastric carcinoma; conditions: Stomach; procedure, shortened: as §1
HCT-15 [4] = assay: Growth inhibition of HCT-15 cell line at 0.54 nM derived from human colon carcinoma; procedure, shortened: as §1
HCT-15 [5] = assay: Growth inhibition of HCT-15 cell line at 13.72 nM derived from human colon carcinoma; procedure, shortened: as §1
HCT-15 [6] = assay: Growth inhibition of HCT-15 cell line at 2.74 nM derived from human colon carcinoma; procedure, shortened: as §1
LNCaP [7] = assay: Growth inhibition of LNCaP cell line at 0.54 nM derived from prostate cancer; conditions: Homo sapiens; procedure, shortened: as §1
LNCaP [8] = assay: Growth inhibition of LNCaP cell line at 13.72 nM derived from prostate cancer; conditions: Homo sapiens; procedure, shortened: as §1
LNCaP [9] = assay: Growth inhibition of LNCaP cell line at 2.74 nM derived from prostate cancer; conditions: Homo sapiens; procedure, shortened: as §1
PC-3 = assay: Growth inhibition of PC-3 cell line at 13.72 nM derived from prostate cancer; conditions: Homo sapiens; procedure, shortened: as §1

With “TETRAKIS((TRISHYDROXYMETHYL) PHOSPHINE)GOLD(I) CHLORIDE” the inhibition (AGS [1]) was 10.2%, the inhibition (AGS [2]) was 59.5% and the inhibition (AGS [3]) was 17.4%. It also gave an inhibition (HCT-15 [4]) of 22.5%, an inhibition (HCT-15 [5]) of 87.5% and an inhibition (HCT-15 [6]) of 58.3%. For the same substance, the inhibition (LNCaP [7]) was 47.4%, the inhibition (LNCaP [8]) was 83.9% and the inhibition (LNCaP [9]) was 59.2%. It also gave an inhibition (PC-3) of 27%.
